This note sets out measurements from ChEMBL document CHEMBL1138624, “Design, synthesis, and quantitative structure-activity relationship of cytotoxic gamma-carboline derivatives” (Bioorg Med Chem, 2009).

Holding throughout (format): functional, cell-based
Assay [1] can be described thus: Cytotoxicity against human SGC cells after 48 hrs by MTT assay. In a few lines:
(§1)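 Cell lines sourced from Shanghai Institute of Pharmaceutical Industry; K562R is a multidrug-resistant subline. Cells exposed to compound for 48 h, then MTT in RPMI-1640 added with a further 4 h at 37 °C. Formazan dissolved in DMSO, absorbance read at 570 nm. Triplicate wells in three independent experiments. IC50 (50% inhibition of viability) from dose-effect analysis, reported as mean of three experiments.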

Assay [2] deals with K562. Briefly: Cytotoxicity against human K562 cells after 48 hrs by MTT assay. To be noted: K562, 48 h. The gist of the method: as §1
In another assay the test system is HCT-116. Briefly: Cytotoxicity against human HCT116 cells after 48 hrs by MTT assay. To be noted: HCT-116, 48 h. In a few lines: as §1
The test system of assay [3] is K562. Briefly: Cytotoxicity against multidrug-resistant human K562 cells after 48 hrs by MTT assay. The note with it: K562, 48 h. The gist of the method: as §1
In the next assay the test system is MCF7. Briefly: Cytotoxicity against human MCF7 cells after 48 hrs by MTT assay. The note with it: MCF7, 48 h. In a few lines:
as §1

The subject of the next assay is A549. Briefly: Cytotoxicity against human A549 cells after 48 hrs by MTT assay. To be noted: A549, 48 h. In a few lines: as §1

With `CCn1c2ccncc2c2cc(S(=O)(=O)Nc3ccc4c(ccn4C)c3)ccc21`, the IC50 is 73.2 µM in assay [1]; 12.2 µM in the assay with K562 [2] (read-out: IC50); 12.2 µM in the assay with K562 [2] (read-out: pIC50 (converted)); 23.2 µM with HCT-116; 16.8 µM in the assay with K562 [3]; 4.99 µM in the assay with MCF7. Besides, in the assay on A549, the IC50 was 73.5 µM.

Consider `CCn1c2ccncc2c2cc(NC(=O)c3ccc(Br)cc3)ccc21`, for which the IC50 was 71.2 µM in assay [1]; 13.2 µM with K562 [2] (read-out: IC50); 13.2 µM in the assay with K562 [2] (read-out: pIC50 (converted)); above 100 µM in the assay on HCT-116; 15.6 µM in the assay on K562 [3]; 11.9 µM in the assay on MCF7. The IC50 in the assay on A549 is above 100 µM.

For the compound `O=S(=O)(Nc1cccc2ncccc12)c1ccc2[nH]c3ccncc3c2c1`, the IC50 in assay [1] is 95.4 µM; in the assay with K562 [2] (read-out: IC50) it was 12.7 µM; in the assay on K562 [2] (read-out: pIC50 (converted)), 12.7 µM; with HCT-116 it was 30.8 µM; in the assay on K562 [3], 18.5 µM; in the assay on MCF7, 23.7 µM. This compound gave an IC50 in the assay on A549 of 22.8 µM.

In the case of `O=S(=O)(Oc1ccccc1)c1ccc2[nH]c3ccncc3c2c1`, the IC50 in assay [1] is above 100 µM; in the assay with K562 [2] (read-out: IC50) it was 77.4 µM; in the assay with K562 [2] (read-out: pIC50 (converted)), 77.4 µM; with HCT-116, 45.2 µM; with K562 [3] it was 48.9 µM; in the assay with MCF7 it was 38.6 µM. In the assay with A549, the IC50 is above 100 µM.

Consider `CCN(c1cc(OC)c(OC)c(OC)c1)S(=O)(=O)c1ccc2c(c1)c1cnccc1n2CC`, for which the IC50 is 13.8 µM in assay [1]; 1.02 µM with K562 [2] (read-out: IC50); 1.02 µM with K562 [2] (read-out: pIC50 (converted)); 10.2 µM in the assay with HCT-116; 3.02 µM in the assay with K562 [3]; 2.07 µM in the assay with MCF7. In the assay on A549, the IC50 is 33.9 µM.

`CCN(c1cc(OC)c(OC)c(OC)c1)S(=O)(=O)c1ccc2c(c1)c1c[n+](CC)ccc1n2CC`: the IC50 (in assay [1]; in the assay on K562 [2] (read-out: IC50); in the assay on HCT-116; in the assay on K562 [3]; in the assay with MCF7; in the assay on A549) was above 100 µM each time.

In the case of `Nc1ccc(OS(=O)(=O)c2ccc3[nH]c4ccncc4c3c2)cc1`, the IC50 in assay [1] was 2.12 µM; in the assay on K562 [2] (read-out: IC50) it was 18.4 µM; with K562 [2] (read-out: pIC50 (converted)), 18.5 µM; in the assay with HCT-116, 20.9 µM; with K562 [3], 5.95 µM; in the assay with MCF7, 16.6 µM. In the assay with A549, this compound registered an IC50 of 10.1 µM.

Take `CCn1c2ccncc2c2cc(NC(=O)c3cc(OC)c(OC)c(OC)c3)ccc21`: the IC50 in assay [1] is 16.1 µM; in the assay with K562 [2] (read-out: IC50), 13.6 µM; in the assay on K562 [2] (read-out: pIC50 (converted)), 13.6 µM; in the assay on A549 it was 15.9 µM.

As to `COc1cc(NS(=O)(=O)c2ccc3[nH]c4ccncc4c3c2)cc(OC)c1OC`, the IC50 in assay [1] is above 100 µM; in the assay with K562 [2] (read-out: IC50) it was 11.3 µM; in the assay with K562 [2] (read-out: pIC50 (converted)) it was 11.3 µM; in the assay with HCT-116 it was 16.9 µM; with K562 [3] it was 73.4 µM; with MCF7, 19.2 µM. Further, the IC50 in the assay on A549 worked out at 48.2 µM.

Consider `CCn1c2ccncc2c2cc(NC(=O)c3ccc(S(C)(=O)=O)cc3)ccc21`, for which the IC50 in assay [1] is 36 µM; in the assay with K562 [2] (read-out: IC50), 22.9 µM; in the assay on K562 [2] (read-out: pIC50 (converted)) it was 22.9 µM; in the assay with HCT-116 it was above 100 µM; with K562 [3], 96.6 µM; in the assay on MCF7 it was 22.8 µM. The compound also registered an IC50 in the assay on A549 above 100 µM.

For `COc1ccc(OS(=O)(=O)c2ccc3[nH]c4ccncc4c3c2)cc1`, the IC50 in assay [1] was 21.4 µM; in the assay with K562 [2] (read-out: IC50) it was 6.6 µM; in the assay on K562 [2] (read-out: pIC50 (converted)), 6.61 µM; in the assay on HCT-116, 23.9 µM; in the assay on K562 [3] it was 5.7 µM; in the assay on MCF7, 16 µM. Further, in the assay with A549, the IC50 is 22.6 µM.

For the compound `O=S(=O)(Oc1ccc(Cl)cc1)c1ccc2[nH]c3ccncc3c2c1`, the IC50 in assay [1] is 39.7 µM; in the assay with K562 [2] (read-out: IC50) it was 20.5 µM; in the assay on K562 [2] (read-out: pIC50 (converted)) it was 20.5 µM; in the assay with HCT-116 it was 32 µM; in the assay on K562 [3], 13.9 µM; with MCF7, 26.3 µM. The IC50 in the assay on A549 is 47.3 µM.

Regarding `CCn1c2ccncc2c2cc(NC(=O)c3ccc(OC)cc3)ccc21`, the IC50 is 21.3 µM in assay [1]; 11.3 µM in the assay with K562 [2] (read-out: IC50); 11.3 µM in the assay on K562 [2] (read-out: pIC50 (converted)); 50.7 µM with HCT-116; 5.15 µM with K562 [3]; 4.92 µM with MCF7. The compound further came in with an IC50 with A549 of 72 µM.

Regarding `O=[N+]([O-])c1ccc(OS(=O)(=O)c2ccc3[nH]c4ccncc4c3c2)cc1`, the IC50 is 7.15 µM in assay [1]; 27.9 µM in the assay with K562 [2] (read-out: IC50); 27.9 µM in the assay with K562 [2] (read-out: pIC50 (converted)); 21 µM in the assay on HCT-116; 8.34 µM in the assay with K562 [3]; 10.8 µM in the assay on MCF7. This compound also returned an IC50 in the assay on A549 of 17.5 µM.

In the case of `CCn1c2ccncc2c2cc(NC(=O)c3ccccc3Cl)ccc21`, the IC50 was 20.8 µM in assay [1]; 8.58 µM with K562 [2] (read-out: IC50); 8.57 µM in the assay with K562 [2] (read-out: pIC50 (converted)); 2.63 µM in the assay with HCT-116; 22.9 µM with K562 [3]; 6.52 µM in the assay with MCF7. Besides, the IC50 with A549 was 37.3 µM.

Take `O=S(=O)(Oc1cccc(Cl)c1)c1ccc2[nH]c3ccncc3c2c1`: the IC50 in assay [1] is 5.82 µM; in the assay with K562 [2] (read-out: IC50), 13.2 µM; in the assay with K562 [2] (read-out: pIC50 (converted)), 13.2 µM; in the assay on HCT-116, 42.7 µM; with K562 [3], 8.42 µM; with MCF7 it was 47.5 µM. For the same compound, the IC50 in the assay with A549 was determined as 43.6 µM.

Consider `CCn1c2ccncc2c2cc(S(=O)(=O)Nc3ccncc3)ccc21`, for which the IC50 (in assay [1]; in the assay on K562 [2] (read-out: IC50); in the assay with HCT-116; in the assay on K562 [3]; with MCF7; with A549) was above 100 µM throughout.

Consider `CCn1c2ccncc2c2cc(S(=O)(=O)Nc3cc(OC)c(OC)c(OC)c3)ccc21`, for which the IC50 in assay [1] is above 100 µM; in the assay with K562 [2] (read-out: IC50) it was 6.09 µM; in the assay with K562 [2] (read-out: pIC50 (converted)) it was 6.1 µM; with HCT-116, 32.3 µM; in the assay on K562 [3] it was above 100 µM; in the assay on MCF7 it was 5.8 µM. Further, in the assay with A549, the IC50 was above 100 µM.

On to `COc1cc(OS(=O)(=O)c2ccc3[nH]c4ccncc4c3c2)cc(OC)c1OC`, for which the IC50 in assay [1] was 0.15 µM; in the assay on K562 [2] (read-out: IC50), 4.5 µM; in the assay on K562 [2] (read-out: pIC50 (converted)), 4.5 µM; in the assay on HCT-116, 0.77 µM; in the assay on K562 [3], 2.62 µM; with MCF7 it was 0.86 µM.

With `O=S(=O)(Oc1cccc2ccccc12)c1ccc2[nH]c3ccncc3c2c1`, the IC50 in assay [1] is 23.3 µM; with K562 [2] (read-out: IC50) it was 25.9 µM; in the assay on K562 [2] (read-out: pIC50 (converted)), 25.9 µM; in the assay with HCT-116 it was 39.4 µM; with K562 [3], 10.7 µM; in the assay with MCF7, 14.3 µM. The IC50 in the assay on A549 turned out to be 33.4 µM.

With `CCn1c2ccncc2c2cc(NC(=O)c3ccccc3O)ccc21`, the IC50 is 19.2 µM in assay [1]; 12.7 µM in the assay with K562 [2] (read-out: IC50); 12.7 µM in the assay with K562 [2] (read-out: pIC50 (converted)); above 100 µM with HCT-116; 22.9 µM in the assay with K562 [3]; 20.9 µM with MCF7. In the assay with A549, the IC50 is above 100 µM.

In the case of `COc1ccccc1OS(=O)(=O)c1ccc2[nH]c3ccncc3c2c1`, the IC50 in assay [1] was 54.3 µM; with K562 [2] (read-out: IC50) it was 14.1 µM; with K562 [2] (read-out: pIC50 (converted)) it was 14.1 µM; in the assay on HCT-116, 64.1 µM; with K562 [3], 15.3 µM; in the assay with MCF7, 24.7 µM. Besides, in the assay with A549, the IC50 is 32 µM.

With `CCn1c2ccncc2c2cc(NC(=O)c3ccccc3)ccc21`, the IC50 in assay [1] is 26.5 µM; with K562 [2] (read-out: IC50), 26.2 µM; in the assay with K562 [2] (read-out: pIC50 (converted)), 26.2 µM; in the assay on HCT-116 it was above 100 µM; in the assay on K562 [3] it was 10.6 µM; with MCF7 it was 11.8 µM. Also, the IC50 in the assay on A549 is above 100 µM.

On to `CCn1c2ccncc2c2cc(NC(=O)c3cccnc3)ccc21`, for which the IC50 in assay [1] was 50.9 µM; in the assay on K562 [2] (read-out: IC50), 14.5 µM; in the assay with K562 [2] (read-out: pIC50 (converted)) it was 14.5 µM; with HCT-116, 87.2 µM; in the assay on K562 [3] it was 40.6 µM; in the assay with MCF7 it was 18.1 µM. In the assay on A549, this compound registered an IC50 of 73.5 µM.

As for `CCn1c2ccncc2c2cc(S(=O)(=O)Nc3ccccc3)ccc21`, the IC50 was 8 µM in assay [1]; 20.7 µM with K562 [2] (read-out: IC50); 20.7 µM with K562 [2] (read-out: pIC50 (converted)); 13.7 µM in the assay with HCT-116; above 100 µM in the assay with K562 [3]; 0.88 µM in the assay on MCF7. For the same compound, the IC50 with A549 was above 100 µM.
